Publication PMC4714695 (Cancer Science, 2015)
“Also recorded” adds a separate entry of the source.

Legend:
[1] = system: Japanese patients with acute myeloid leukemia; experiment: Phase I 3 + 3 dose escalation: dose-limiting toxicities and MTD; assay type: in vivo, human
Procedure, shortened: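 Open-label 3 + 3 escalation at 350, 400 and 450 mg (highest planned level), by 2-h IV infusion on days 1 and 15 of 28-day cycles; patients hospitalized in cycle 1. DLT: treatment-related CTCAE grade ≥3 non-hematologic AE in cycle 1. Exceptions: untreated nausea/vomiting, treatable grade 3 diarrhea, grade 3 febrile neutropenia or infection, lab abnormalities resolving within 5 days, grade 3 tumor lysis syndrome.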

[2] = system: Japanese patients with acute myeloid leukemia; experiment: Adverse events graded by CTCAE version 3.0; assay type: in vivo, human; conditions: for Blood creatinine increased, all grades, patients / Decreased appetite, all grades, patients / Decreased appetite, grade 3, patients / Epistaxis, all grades, patients / Fatigue, all grades, patients / Febrile neutropenia, all grades, patients / Febrile neutropenia, grade 3, patients / Hyperuricemia, all grades, patients / Hypoalbuminemia, all grades, patients / Hypokalemia, all grades, patients / Hypokalemia, grade 3, patients / Infection, all grades, patients / Infection, grade 3, patients / Nausea, all grades, patients / Neutropenia, all grades, patients / Neutropenia, grade 4, patients / Pyrexia, all grades, patients / Sepsis, all grades, patients / Sepsis, grade 3, patients / Stomatitis, all grades, patients / Vomiting, all grades, patients / Rash, all grades, patients / Hypokalemia, grade 4, patients: irrespective of relationship
Procedure, shortened: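 Adults with relapsed/refractory or untreated AML unfit for standard induction, ECOG ≤2. Test compound given as a 2-h IV drip infusion on days 1 and 15 of 28-day cycles, at 350, 400 or 450 mg per administration. AEs from all cycles graded by CTCAE v3.0 and tabulated per dose cohort by MedDRA system organ class, preferred term and grade, with drug causality assigned. Safety cut-off 6 June 2014.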

[3] = 450 mg, day 29 (cycle 2, day 1)
[4] = all cohorts (N = 19), all grades
[5] = all cohorts (N = 19), all treatment cycles

CC[C@@H]1C(=O)N(C)c2cnc(Nc3ccc(C(=O)N[C@H]4CC[C@H](N5CCN(CC6CC6)CC5)CC4)cc3OC)nc2N1C(C)C [Volasertib]
DLT in cycle 1 ([1]; 350 mg cohort): No DLT were reported
DLT in cycle 1 ([1]; 400 mg cohort): No DLT were reported
Patients with DLT in cycle 1 ([1]; 450 mg cohort 3, 6 evaluable patients): 1
DLT observed (type) ([1]; 450 mg cohort 3, cycle 1): grade 4 abnormal liver function test; also recorded: reversible grade 4 liver function test abnormality
Day on which the patient was considered recovered from the DLT ([1]; 450 mg, reduced to 400 mg in cycle 2): 38 days
Total bilirubin in the patient with DLT ([1]; 450 mg, day 9 of cycle 1, reference 0.3–1.2 mg/dL): 1.1 mg/dL
ALT in the patient with DLT ([1]; 450 mg, day 9 of cycle 1, reference 6–30 IU/L): 116 IU/L
AST in the patient with DLT ([1]; 450 mg, day 9 of cycle 1, reference 13–33 IU/L): 131 IU/L
ALT in the patient with DLT ([1]; 450 mg, day 11 of cycle 1): 711 IU/L
AST in the patient with DLT ([1]; 450 mg, day 11 of cycle 1): 764 IU/L
Total bilirubin in the patient with DLT ([1]; 450 mg, day 11 of cycle 1): 2.6 mg/dL
ALT in the patient with DLT ([1]; 450 mg, day 16): 450 IU/L
AST in the patient with DLT ([1]; 450 mg, day 16): 156 IU/L
Total bilirubin in the patient with DLT ([1]; 450 mg, day 16): 3.8 mg/dL
ALT in the patient with DLT [1, 3]: 38 IU/L
AST in the patient with DLT [1, 3]: 15 IU/L
Total bilirubin in the patient with DLT [1, 3]: 1.0 mg/dL
Maximum tolerated dose (MTD) ([1]; intravenous 2-h infusion on days 1 and 15 of 28-day cycles): 450 mg
Blood creatinine increased, all grades, patients ([2]; 350 mg (n = 7)): 1 n
Decreased appetite, all grades, patients ([2]; 350 mg (n = 7)): 5 n
Decreased appetite, grade 3, patients ([2]; 350 mg (n = 7)): 1 n
Epistaxis, all grades, patients ([2]; 350 mg (n = 7)): 1 n
Fatigue, all grades, patients ([2]; 350 mg (n = 7)): 1 n
Febrile neutropenia, all grades, patients ([2]; 350 mg (n = 7)): 5 n
Febrile neutropenia, grade 3, patients ([2]; 350 mg (n = 7)): 5 n
Hyperuricemia, all grades, patients ([2]; 350 mg (n = 7)): 3 n
Hypoalbuminemia, all grades, patients ([2]; 350 mg (n = 7)): 2 n
Hypokalemia, all grades, patients ([2]; 350 mg (n = 7)): 3 n
Hypokalemia, grade 3, patients ([2]; 350 mg (n = 7)): 1 n
Infection, all grades, patients ([2]; 350 mg (n = 7)): 2 n
Infection, grade 3, patients ([2]; 350 mg (n = 7)): 2 n
Nausea, all grades, patients ([2]; 350 mg (n = 7)): 1 n
Neutropenia, all grades, patients ([2]; 350 mg (n = 7)): 1 n
Neutropenia, grade 4, patients ([2]; 350 mg (n = 7)): 1 n
Pyrexia, all grades, patients ([2]; 350 mg (n = 7)): 2 n
Sepsis, all grades, patients ([2]; 350 mg (n = 7)): 2 n
Sepsis, grade 3, patients ([2]; 350 mg (n = 7)): 2 n
Stomatitis, all grades, patients ([2]; 350 mg (n = 7)): 2 n
Vomiting, all grades, patients ([2]; 350 mg (n = 7)): 1 n
Patients reporting grade 4 AE ([2]; 350 mg cohort 1, neutropenia and thrombocytopenia): one of seven patients
Blood creatinine increased, all grades, patients ([2]; 400 mg (n = 4)): 2 n
Decreased appetite, all grades, patients ([2]; 400 mg (n = 4)): 1 n
Epistaxis, all grades, patients ([2]; 400 mg (n = 4)): 2 n
Fatigue, all grades, patients ([2]; 400 mg (n = 4)): 3 n
Febrile neutropenia, all grades, patients ([2]; 400 mg (n = 4)): 3 n
Febrile neutropenia, grade 3, patients ([2]; 400 mg (n = 4)): 3 n
Nausea, all grades, patients ([2]; 400 mg (n = 4)): 2 n
Neutropenia, all grades, patients ([2]; 400 mg (n = 4)): 1 n
Neutropenia, grade 4, patients ([2]; 400 mg (n = 4)): 1 n
Rash, all grades, patients ([2]; 400 mg (n = 4)): 4 n
Sepsis, all grades, patients ([2]; 400 mg (n = 4)): 1 n
Sepsis, grade 3, patients ([2]; 400 mg (n = 4)): 1 n
Stomatitis, all grades, patients ([2]; 400 mg (n = 4)): 1 n
Vomiting, all grades, patients ([2]; 400 mg (n = 4)): 1 n
Patients reporting grade 4 AE ([2]; 400 mg cohort 2, neutropenia and thrombocytopenia): two of four patients
Decreased appetite, all grades, patients ([2]; 450 mg (n = 8)): 2 n
Decreased appetite, grade 3, patients ([2]; 450 mg (n = 8)): 2 n
Epistaxis, all grades, patients ([2]; 450 mg (n = 8)): 2 n
Fatigue, all grades, patients ([2]; 450 mg (n = 8)): 1 n
Febrile neutropenia, all grades, patients ([2]; 450 mg (n = 8)): 7 n
Febrile neutropenia, grade 3, patients ([2]; 450 mg (n = 8)): 6 n
Hypoalbuminemia, all grades, patients ([2]; 450 mg (n = 8)): 1 n
Hypokalemia, all grades, patients ([2]; 450 mg (n = 8)): 2 n
Hypokalemia, grade 4, patients ([2]; 450 mg (n = 8)): 1 n
Infection, all grades, patients ([2]; 450 mg (n = 8)): 1 n
Nausea, all grades, patients ([2]; 450 mg (n = 8)): 4 n
Neutropenia, all grades, patients ([2]; 450 mg (n = 8)): 1 n
Neutropenia, grade 4, patients ([2]; 450 mg (n = 8)): 1 n
Pyrexia, all grades, patients ([2]; 450 mg (n = 8)): 2 n
Rash, all grades, patients ([2]; 450 mg (n = 8)): 3 n
Sepsis, all grades, patients ([2]; 450 mg (n = 8)): 2 n
Sepsis, grade 3, patients ([2]; 450 mg (n = 8)): 2 n
Stomatitis, all grades, patients ([2]; 450 mg (n = 8)): 2 n
Vomiting, all grades, patients ([2]; 450 mg (n = 8)): 2 n
Patients reporting grade 4 AE ([2]; 450 mg cohort 3, neutropenia, hypokalemia and abnormal liver function test): three of eight patients
Blood creatinine increased, all grades, patients ([2]; Total (N = 19)): 3 n
Decreased appetite, all grades, patients ([2]; Total (N = 19)): 8 n
Decreased appetite, grade 3, patients ([2]; Total (N = 19)): 3 n
Epistaxis, all grades, patients ([2]; Total (N = 19)): 5 n
Fatigue, all grades, patients ([2]; Total (N = 19)): 5 n
Febrile neutropenia, all grades, patients ([2]; Total (N = 19)): 15 n
Febrile neutropenia, grade 3, patients ([2]; Total (N = 19)): 14 n
Hyperuricemia, all grades, patients ([2]; Total (N = 19)): 3 n
Hypoalbuminemia, all grades, patients ([2]; Total (N = 19)): 3 n
Hypokalemia, all grades, patients ([2]; Total (N = 19)): 5 n
Hypokalemia, grade 3, patients ([2]; Total (N = 19)): 1 n
Hypokalemia, grade 4, patients ([2]; Total (N = 19)): 1 n
Infection, all grades, patients ([2]; Total (N = 19)): 3 n
Infection, grade 3, patients ([2]; Total (N = 19)): 2 n
Nausea, all grades, patients ([2]; Total (N = 19)): 7 n
Neutropenia, all grades, patients ([2]; Total (N = 19)): 3 n
Neutropenia, grade 4, patients ([2]; Total (N = 19)): 3 n
Pyrexia, all grades, patients ([2]; Total (N = 19)): 4 n
Rash, all grades, patients ([2]; Total (N = 19)): 7 n
Sepsis, all grades, patients ([2]; Total (N = 19)): 5 n
Sepsis, grade 3, patients ([2]; Total (N = 19)): 5 n
Stomatitis, all grades, patients ([2]; Total (N = 19)): 5 n
Vomiting, all grades, patients ([2]; Total (N = 19)): 4 n
Decreased appetite, frequency [2, 4]: 42.1%
Epistaxis, frequency [2, 4]: 26.3%
Fatigue, frequency [2, 4]: 26.3%
Febrile neutropenia, frequency [2, 4]: 78.9%
Hypokalemia, frequency [2, 4]: 26.3%
Nausea, frequency [2, 4]: 36.8%
Pyrexia, frequency [2, 4]: 21.1%
Rash, frequency [2, 4]: 36.8%
Sepsis, frequency [2, 4]: 26.3%
Stomatitis, frequency [2, 4]: 26.3%
Vomiting, frequency [2, 4]: 21.1%
Patients reporting CTCAE of grade ≥3 [2, 5]: 94.7%
Patients reporting at least one AE irrespective of cause [2, 5]: 19 patients
Patients reporting at least one drug-related AE [2, 5]: 19 patients
